Measured values from ChEMBL document CHEMBL1255475, “Mutant prevention concentrations of four carbapenems against gram-negative rods” (2010).
In brackets after ≈: the same amount, converted by molar mass.

Assays:
Assay type in all cases: functional
Klebsiella pneumoniae [1] = assay: Antibacterial activity against beta-lactamase-negative Klebsiella pneumoniae E361 incubated up to 7 days by agar dilution method; conditions: E361, 168 h
Escherichia coli [2] = assay: Antibacterial activity against beta-lactamase-negative Escherichia coli E348 incubated up to 7 days by agar dilution method; conditions: E348, 168 h
Escherichia coli [3] = assay: Antibacterial activity against beta-lactamase-negative Escherichia coli E348 assessed as mutant prevention concentration after overnight incubation
Klebsiella pneumoniae [4] = assay: Antibacterial activity against beta-lactamase-positive ESBL-negative Klebsiella pneumoniae E507 assessed as mutant prevention concentration after overnight incubation
Method in brief: (§1)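 Overnight growth on blood trypticase soy agar (35°C, air) was resuspended in 0.9% saline and counted on drug-free Mueller-Hinton agar. […] Colonies were retested by agar dilution to confirm mutants. MPC was the lowest concentration preventing resistant-mutant growth.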

Escherichia coli [5] = assay: Antibacterial activity against beta-lactamase-positive ESBL-negative Escherichia coli E484 assessed as mutant prevention concentration after overnight incubation; method in brief: as §1
Klebsiella pneumoniae [6] = assay: Antibacterial activity against beta-lactamase-positive ESBL-negative Klebsiella pneumoniae E480 assessed as mutant prevention concentration after overnight incubation; method in brief: as §1
Klebsiella pneumoniae [7] = assay: Antibacterial activity against beta-lactamase-positive ESBL-positive Klebsiella pneumoniae E475 assessed as mutant prevention concentration after overnight incubation; method in brief: as §1
Klebsiella pneumoniae [8] = assay: Antibacterial activity against beta-lactamase-positive ESBL-negative Klebsiella pneumoniae E511 incubated up to 7 days by agar dilution method; conditions: E511, 168 h
Escherichia coli [9] = assay: Antibacterial activity against beta-lactamase-positive ESBL-positive Escherichia coli E456 assessed as mutant prevention concentration after overnight incubation; method in brief: as §1
Klebsiella pneumoniae [10] = assay: Antibacterial activity against beta-lactamase-negative Klebsiella pneumoniae E362 incubated up to 7 days by agar dilution method; conditions: E362, 168 h
Klebsiella pneumoniae [11] = assay: Antibacterial activity against beta-lactamase-positive ESBL-positive Klebsiella pneumoniae E457 assessed as mutant prevention concentration after overnight incubation; method in brief: as §1
Escherichia coli [12] = assay: Antibacterial activity against beta-lactamase-negative Escherichia coli E424 […] by agar dilution method
Klebsiella pneumoniae [13] = assay: Antibacterial activity against beta-lactamase-positive ESBL-positive Klebsiella pneumoniae E475 incubated up to 7 days by agar dilution method; conditions: E475, 168 h
Escherichia coli [14] = assay: Antibacterial activity against beta-lactamase-positive ESBL-positive Escherichia coli E459 assessed as mutant prevention concentration after overnight incubation; method in brief: as §1
Escherichia coli [15] = assay: Antibacterial activity against beta-lactamase-positive ESBL-positive Escherichia coli E451 assessed as mutant prevention concentration after overnight incubation; method in brief: as §1
Klebsiella pneumoniae [16] = assay: Antibacterial activity against beta-lactamase-positive ESBL-positive Klebsiella pneumoniae E453 incubated up to 7 days by agar dilution method; conditions: E453, 168 h
Method in brief: (§2)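 MIC by CLSI agar dilution, with quality-control strains in each run. Beta-lactamase status was set by 30 μg cefazolin Kirby-Bauer disk diffusion. ESBL status was set by cefotaxime and ceftazidime disks (30 μg) with and without clavulanic acid (10 μg).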

Escherichia coli [17] = assay: Antibacterial activity against beta-lactamase-positive ESBL-negative Escherichia coli E415 assessed as mutant prevention concentration after overnight incubation; method in brief: as §1
Klebsiella pneumoniae [18] = assay: Antibacterial activity against beta-lactamase-negative Klebsiella pneumoniae E418 assessed as mutant prevention concentration after overnight incubation; method in brief: as §1
Escherichia coli [19] = assay: Antibacterial activity against beta-lactamase-negative Escherichia coli E346 assessed as mutant prevention concentration after overnight incubation
Escherichia coli [20] = assay: Antibacterial activity against beta-lactamase-positive ESBL-negative Escherichia coli E415 incubated up to 7 days by agar dilution method; conditions: E415, 168 h; method in brief: as §2
Escherichia coli [21] = assay: Antibacterial activity against beta-lactamase-negative Escherichia coli E350 […] by agar dilution method
Klebsiella pneumoniae [22] = assay: Antibacterial activity against beta-lactamase-positive ESBL-negative Klebsiella pneumoniae E472 incubated up to 7 days by agar dilution method; conditions: E472, 168 h
Klebsiella pneumoniae [23] = assay: Antibacterial activity against beta-lactamase-negative Klebsiella pneumoniae E357 incubated up to 7 days by agar dilution method; conditions: E357, 168 h
Klebsiella pneumoniae [24] = assay: Antibacterial activity against beta-lactamase-positive ESBL-negative Klebsiella pneumoniae E509 assessed as mutant prevention concentration after overnight incubation; method in brief: as §1
Klebsiella pneumoniae [25] = assay: Antibacterial activity against beta-lactamase-positive ESBL-positive Klebsiella pneumoniae E453 assessed as mutant prevention concentration after overnight incubation; method in brief: as §1
Escherichia coli [26] = assay: Antibacterial activity against beta-lactamase-positive ESBL-positive Escherichia coli E458 assessed as mutant prevention concentration after overnight incubation; method in brief: as §1
Escherichia coli [27] = assay: Antibacterial activity against beta-lactamase-positive ESBL-negative Escherichia coli E430 assessed as mutant prevention concentration after overnight incubation; method in brief: as §1
Escherichia coli [28] = assay: Antibacterial activity against beta-lactamase-positive ESBL-positive Escherichia coli E460 assessed as mutant prevention concentration after overnight incubation; method in brief: as §1
Klebsiella pneumoniae [29] = assay: Antibacterial activity against beta-lactamase-positive ESBL-negative Klebsiella pneumoniae E474 incubated up to 7 days by agar dilution method; conditions: E474, 168 h
Klebsiella pneumoniae [30] = assay: Antibacterial activity against beta-lactamase-negative Klebsiella pneumoniae E418 incubated up to 7 days by agar dilution method; conditions: E418, 168 h
Pseudomonas aeruginosa [31] = assay: Antibacterial activity against Pseudomonas aeruginosa P334 assessed as mutant prevention concentration after overnight incubation
Acinetobacter baumannii [32] = assay: Antibacterial activity against Acinetobacter baumannii A850 assessed as mutant prevention concentration after overnight incubation
Pseudomonas aeruginosa [33] = assay: Antibacterial activity against Pseudomonas aeruginosa P332 assessed as mutant prevention concentration after overnight incubation
Pseudomonas aeruginosa [34] = assay: Antibacterial activity against Pseudomonas aeruginosa P328 assessed as mutant prevention concentration after overnight incubation
Pseudomonas aeruginosa [35] = assay: Antibacterial activity against Pseudomonas aeruginosa P323 assessed as mutant prevention concentration after overnight incubation
Acinetobacter baumannii [36] = assay: Antibacterial activity against Acinetobacter baumannii A848 assessed as mutant prevention concentration after overnight incubation
Pseudomonas aeruginosa [37] = assay: Antibacterial activity against Pseudomonas aeruginosa P337 assessed as mutant prevention concentration after overnight incubation
Acinetobacter baumannii [38] = assay: Antibacterial activity against Acinetobacter baumannii A928 assessed as mutant prevention concentration after overnight incubation
Acinetobacter baumannii [39] = assay: Antibacterial activity against Acinetobacter baumannii A896 assessed as mutant prevention concentration after overnight incubation
Pseudomonas aeruginosa [40] = assay: Antibacterial activity against Pseudomonas aeruginosa P356 assessed as mutant prevention concentration after overnight incubation
Pseudomonas aeruginosa [41] = assay: Antibacterial activity against Pseudomonas aeruginosa P335 assessed as mutant prevention concentration after overnight incubation
Pseudomonas aeruginosa [42] = assay: Antibacterial activity against Pseudomonas aeruginosa P322 assessed as mutant prevention concentration after overnight incubation
Acinetobacter baumannii [43] = assay: Antibacterial activity against Acinetobacter baumannii A851 assessed as mutant prevention concentration after overnight incubation
Pseudomonas aeruginosa [44] = assay: Antibacterial activity against Pseudomonas aeruginosa P349 assessed as mutant prevention concentration after overnight incubation
Pseudomonas aeruginosa [45] = assay: Antibacterial activity against Pseudomonas aeruginosa P326 assessed as mutant prevention concentration after overnight incubation
Acinetobacter baumannii [46] = assay: Antibacterial activity against Acinetobacter baumannii A911 assessed as mutant prevention concentration after overnight incubation
Acinetobacter baumannii [47] = assay: Antibacterial activity against Acinetobacter baumannii A891 assessed as mutant prevention concentration after overnight incubation
Pseudomonas aeruginosa [48] = assay: Antibacterial activity against Pseudomonas aeruginosa P376 assessed as mutant prevention concentration after overnight incubation

## C[C@@H](O)[C@H]1C(=O)N2C(C(=O)O)=C(S[C@@H]3CN[C@H](C(=O)Nc4cccc(C(=O)O)c4)C3)[C@H](C)[C@H]12
Klebsiella pneumoniae [1]
  MIC: 0.016 mg/L (≈ 0.0336 µM)
Escherichia coli [2]
  MIC: 0.008 mg/L (≈ 0.0168 µM)
Escherichia coli [3]
  MPC: 0.03 µg/mL
Klebsiella pneumoniae [4]
  MPC: 64 µg/mL
Escherichia coli [5]
  MPC: 128 µg/mL
Klebsiella pneumoniae [6]
  MPC: 32 µg/mL
Klebsiella pneumoniae [7]
  MPC: 16 µg/mL
Klebsiella pneumoniae [8]
  MIC: 8 mg/L (≈ 16.8 µM)
Escherichia coli [9]
  MPC: 2 µg/mL
Klebsiella pneumoniae [10]
  MIC: 0.016 mg/L (≈ 0.0336 µM)
Klebsiella pneumoniae [11]
  MPC: 0.125 µg/mL
Escherichia coli [12]
  MIC: 0.016 mg/L (≈ 0.0336 µM)
Klebsiella pneumoniae [13]
  MIC: 8 mg/L (≈ 16.8 µM)
Escherichia coli [14]
  MPC: 0.06 µg/mL
Escherichia coli [15]
  MPC: 1 µg/mL
Klebsiella pneumoniae [16]
  MIC: 0.5 mg/L (≈ 1.05 µM)
Escherichia coli [17]
  MPC: 0.5 µg/mL
Klebsiella pneumoniae [18]
  MPC: 0.125 µg/mL
Escherichia coli [19]
  MPC: 0.03 µg/mL
Escherichia coli [20]
  MIC: 0.125 mg/L (≈ 0.263 µM)
Escherichia coli [21]
  MIC: 0.016 mg/L (≈ 0.0336 µM)
Klebsiella pneumoniae [22]
  MIC: 8 mg/L (≈ 16.8 µM)
Klebsiella pneumoniae [23]
  MIC: 0.008 mg/L (≈ 0.0168 µM)
Klebsiella pneumoniae [24]
  MPC: 64 µg/mL
Klebsiella pneumoniae [25]
  MPC: 1 µg/mL
Escherichia coli [26]
  MPC: 0.5 µg/mL
Escherichia coli [27]
  MPC: >0.5 µg/mL
Escherichia coli [28]
  MPC: 0.5 µg/mL
Klebsiella pneumoniae [29]
  MIC: 4 mg/L (≈ 8.41 µM)
Klebsiella pneumoniae [30]
  MIC: 0.06 mg/L (≈ 0.126 µM)

## C[C@@H](O)[C@H]1C(=O)N2C(C(=O)O)=C(S[C@@H]3CN[C@H](CNS(N)(=O)=O)C3)[C@H](C)[C@H]12 [DORIPENEM]
Pseudomonas aeruginosa [31]
  MPC: >2 µg/mL
Acinetobacter baumannii [32]
  MPC: 8 µg/mL
Pseudomonas aeruginosa [33]
  MPC: >4 µg/mL
Pseudomonas aeruginosa [34]
  MPC: 4 µg/mL
Klebsiella pneumoniae [1]
  MIC: 0.06 mg/L (≈ 0.143 µM)
Escherichia coli [2]
  MIC: 0.03 mg/L (≈ 0.0713 µM)
Pseudomonas aeruginosa [35]
  MPC: 4 µg/mL
Escherichia coli [3]
  MPC: 0.06 µg/mL
Klebsiella pneumoniae [4]
  MPC: >64 µg/mL
Escherichia coli [5]
  MPC: 8 µg/mL
Klebsiella pneumoniae [6]
  MPC: 8 µg/mL
Klebsiella pneumoniae [7]
  MPC: 16 µg/mL
Acinetobacter baumannii [36]
  MPC: 16 µg/mL
Klebsiella pneumoniae [8]
  MIC: 2 mg/L (≈ 4.76 µM)
Escherichia coli [9]
  MPC: 0.25 µg/mL
Klebsiella pneumoniae [10]
  MIC: 0.06 mg/L (≈ 0.143 µM)
Pseudomonas aeruginosa [37]
  MPC: 8 µg/mL
Klebsiella pneumoniae [11]
  MPC: 0.125 µg/mL
Escherichia coli [12]
  MIC: 0.03 mg/L (≈ 0.0713 µM)
Klebsiella pneumoniae [13]
  MIC: 2 mg/L (≈ 4.76 µM)
Escherichia coli [14]
  MPC: 0.125 µg/mL
Escherichia coli [15]
  MPC: 0.06 µg/mL
Acinetobacter baumannii [38]
  MPC: 1 µg/mL
Klebsiella pneumoniae [16]
  MIC: 0.06 mg/L (≈ 0.143 µM)
Escherichia coli [17]
  MPC: 0.06 µg/mL
Klebsiella pneumoniae [18]
  MPC: 0.25 µg/mL
Escherichia coli [19]
  MPC: 0.06 µg/mL
Escherichia coli [20]
  MIC: 0.03 mg/L (≈ 0.0713 µM)
Acinetobacter baumannii [39]
  MPC: 1 µg/mL
Pseudomonas aeruginosa [40]
  MPC: >4 µg/mL
Pseudomonas aeruginosa [41]
  MPC: 16 µg/mL
Pseudomonas aeruginosa [42]
  MPC: 4 µg/mL
Acinetobacter baumannii [43]
  MPC: 16 µg/mL
Escherichia coli [21]
  MIC: 0.06 mg/L (≈ 0.143 µM)
Klebsiella pneumoniae [22]
  MIC: 2 mg/L (≈ 4.76 µM)
Pseudomonas aeruginosa [44]
  MPC: 8 µg/mL
Klebsiella pneumoniae [23]
  MIC: 0.06 mg/L (≈ 0.143 µM)
Pseudomonas aeruginosa [45]
  MPC: 16 µg/mL
Acinetobacter baumannii [46]
  MPC: 8 µg/mL
Klebsiella pneumoniae [24]
  MPC: >64 µg/mL
Klebsiella pneumoniae [25]
  MPC: 0.125 µg/mL
Escherichia coli [26]
  MPC: 0.06 µg/mL
Acinetobacter baumannii [47]
  MPC: 2 µg/mL
Escherichia coli [27]
  MPC: 0.125 µg/mL
Escherichia coli [28]
  MPC: 0.125 µg/mL
Pseudomonas aeruginosa [48]
  MPC: 16 µg/mL
Klebsiella pneumoniae [29]
  MIC: 2 mg/L (≈ 4.76 µM)
Klebsiella pneumoniae [30]
  MIC: 0.125 mg/L (≈ 0.297 µM)
